# According to publication PMC4132832 (Biochemical pharmacology, 2013):
# Structures can show the parent of a compound that is named as a salt.
# Molecular target: Kir6.1/SUR2B channel (Rattus norvegicus, UniProt Q63664)
# Test: whole-cell voltage clamp, HEK293
# Format: cell-based
# Summary of the method: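 Rat Kir6.1 and SUR2B co-expressed in HEK293 with GFP marker, whole-cell patched at room temperature, holding 0 mV, 600-ms steps to -80 mV, symmetric 145 mM K+. Bath: K-gluconate/KCl, EGTA, glucose, HEPES pH 7.4. Pipette adds 1 mM K2ATP, 0.5 mM NaADP and 1 mM MgCl2. Plateau current normalized to the pinacidil/glibenclamide window. IC50 from Hill fit.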
# Chain of Kir6.1/SUR2B channel (Q63664 whole entry): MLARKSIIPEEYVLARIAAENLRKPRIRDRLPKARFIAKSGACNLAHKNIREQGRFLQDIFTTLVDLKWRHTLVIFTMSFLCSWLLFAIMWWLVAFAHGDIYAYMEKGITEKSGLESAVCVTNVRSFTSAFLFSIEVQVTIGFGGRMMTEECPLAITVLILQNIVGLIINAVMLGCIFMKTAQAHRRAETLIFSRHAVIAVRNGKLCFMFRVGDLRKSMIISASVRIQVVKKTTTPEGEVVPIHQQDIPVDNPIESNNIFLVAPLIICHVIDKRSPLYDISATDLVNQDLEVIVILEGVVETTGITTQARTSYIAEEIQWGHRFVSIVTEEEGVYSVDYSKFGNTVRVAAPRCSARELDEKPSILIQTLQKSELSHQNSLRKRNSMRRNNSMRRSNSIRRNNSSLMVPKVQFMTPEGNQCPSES
# Chain of Kir6.1/SUR2B channel (P70170 whole entry partner): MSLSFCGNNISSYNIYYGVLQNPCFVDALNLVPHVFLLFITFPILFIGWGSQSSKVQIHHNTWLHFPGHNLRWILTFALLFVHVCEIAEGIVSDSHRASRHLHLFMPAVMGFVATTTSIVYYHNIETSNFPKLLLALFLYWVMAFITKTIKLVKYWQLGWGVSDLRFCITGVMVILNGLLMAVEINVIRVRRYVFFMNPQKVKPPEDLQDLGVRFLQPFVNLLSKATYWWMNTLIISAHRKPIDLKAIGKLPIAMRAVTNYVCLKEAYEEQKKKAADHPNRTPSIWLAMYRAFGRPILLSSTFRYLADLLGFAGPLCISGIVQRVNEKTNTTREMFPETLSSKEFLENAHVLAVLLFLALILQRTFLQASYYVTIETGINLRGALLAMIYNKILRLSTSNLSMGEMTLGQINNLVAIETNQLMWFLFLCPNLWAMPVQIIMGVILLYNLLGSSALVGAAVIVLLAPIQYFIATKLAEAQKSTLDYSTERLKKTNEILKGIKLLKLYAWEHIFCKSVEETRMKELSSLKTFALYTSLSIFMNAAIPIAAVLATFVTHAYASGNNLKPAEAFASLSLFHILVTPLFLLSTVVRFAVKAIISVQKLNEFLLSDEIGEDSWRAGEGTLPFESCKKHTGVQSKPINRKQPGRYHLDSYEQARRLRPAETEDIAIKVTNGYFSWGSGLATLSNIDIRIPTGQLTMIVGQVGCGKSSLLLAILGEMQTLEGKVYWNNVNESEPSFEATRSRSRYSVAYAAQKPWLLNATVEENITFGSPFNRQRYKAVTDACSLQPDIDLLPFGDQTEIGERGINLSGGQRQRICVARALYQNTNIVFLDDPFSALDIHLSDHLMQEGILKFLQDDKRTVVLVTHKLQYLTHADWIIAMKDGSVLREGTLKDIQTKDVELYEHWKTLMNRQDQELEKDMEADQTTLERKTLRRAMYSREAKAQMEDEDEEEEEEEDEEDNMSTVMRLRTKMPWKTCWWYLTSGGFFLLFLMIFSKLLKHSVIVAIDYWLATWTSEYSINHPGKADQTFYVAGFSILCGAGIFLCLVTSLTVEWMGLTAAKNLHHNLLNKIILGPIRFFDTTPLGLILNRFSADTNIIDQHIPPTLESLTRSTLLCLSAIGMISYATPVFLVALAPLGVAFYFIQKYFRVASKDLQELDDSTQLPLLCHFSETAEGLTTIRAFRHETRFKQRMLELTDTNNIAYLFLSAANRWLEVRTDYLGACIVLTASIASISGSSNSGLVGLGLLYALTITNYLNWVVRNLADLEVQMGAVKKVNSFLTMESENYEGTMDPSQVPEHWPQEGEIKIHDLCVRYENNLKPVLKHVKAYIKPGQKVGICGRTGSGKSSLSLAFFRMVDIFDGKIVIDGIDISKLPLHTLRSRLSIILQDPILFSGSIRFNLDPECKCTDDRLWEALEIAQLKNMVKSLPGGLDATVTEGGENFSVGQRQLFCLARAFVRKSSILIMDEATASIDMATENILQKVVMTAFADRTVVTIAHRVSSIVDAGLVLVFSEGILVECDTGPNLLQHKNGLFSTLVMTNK
row,IC50 [µM],Structure (SMILES)
1,120,"Cc1cc(SCc2sc(-c3ccc(C(F)(F)F)cc3)nc2C)ccc1OCC(=O)O [GW501516, 2-[2-methyl-4-[[4-methyl-2-[4-(trifluoromethyl)phenyl]-1,3-thiazol-5-yl]methylsulfanyl]phenoxy]acetic acid]"
2,60,"O=C1NC(=O)/C(=C/c2ccc3nccnc3c2)S1 [AS605240, (5Z)-5-(quinoxalin-6-ylmethylidene)-1,3-thiazolidine-2,4-dione]"
3,4,"O=C1NC(=O)/C(=C/c2ccc(-c3ccc(F)cc3O)o2)S1 [AS-252424, (5Z)-5-[[5-(4-fluoro-2-hydroxyphenyl)furan-2-yl]methylidene]-1,3-thiazolidine-2,4-dione]"
4,> 100,"O=C1NC(=O)C(Cc2ccc(O)cc2)S1 (stereo not drawn) [CDS005865, 5-(4-hydroxybenzyl)-2,4-thiazolidinedione]"

# Further lines, the compound ahead of its results:
row,Structure (SMILES),IC50 [µM]
1,"CC(C)OC(=O)C(C)(C)Oc1ccc(C(=O)c2ccc(Cl)cc2)cc1 [Fenofibrate, propan-2-yl 2-[4-(4-chlorobenzoyl)phenoxy]-2-methylpropanoate]",80
2,"CCc1ccc(C(=O)COc2ccc(CC3SC(=O)NC3=O)cc2)nc1 (stereo not drawn) [Cay10415, 5-[[4-[2-(5-ethylpyridin-2-yl)-2-oxoethoxy]phenyl]methyl]-1,3-thiazolidine-2,4-dione]",15
3,"O=C1NC(=O)C(Cc2ccc3c(c2)CC[C@H](Cc2ccccc2)O3)S1 (stereo partly drawn) [Englitazone, 5-[(2-benzyl-3,4-dihydro-2H-chromen-6-yl)methyl]-1,3-thiazolidine-2,4-dione]",7
4,"Cc1c(C)c2c(c(C)c1O)CCC(C)(COc1ccc(CC3SC(=O)NC3=O)cc1)O2 (stereo not drawn) [Troglitazone, 5-[[4-[(6-hydroxy-2,5,7,8-tetramethyl-3,4-dihydrochromen-2-yl)methoxy]phenyl]methyl]-1,3-thiazolidine-2,4-dione]",100
5,"CC1(COc2ccc(CC3SC(=O)NC3=O)cc2)CCCCC1 (stereo not drawn) [Ciglitazone, 5-[[4-[(1-methylcyclohexyl)methoxy]phenyl]methyl]-1,3-thiazolidine-2,4-dione]",120
6,"Cc1oc(-c2ccccc2)nc1CCC(=O)c1ccc(CC2SC(=O)NC2=O)cc1 (stereo not drawn) [Darglitazone, 5-[[4-[3-(5-methyl-2-phenyl-1,3-oxazol-4-yl)propanoyl]phenyl]methyl]-1,3-thiazolidine-2,4-dione]",25
7,"CN(CCOc1ccc(CC2SC(=O)NC2=O)cc1)c1ccccn1 (stereo not drawn) [Rosiglitazone, 5-[[4-[2-[methyl(pyridin-2-yl)amino]ethoxy]phenyl]methyl]-1,3-thiazolidine-2,4-dione]",12
8,"Cc1cc(SCc2sc(-c3ccc(C(F)(F)F)c(F)c3)nc2C)ccc1OCC(=O)O [GW0742, 2-[4-[[2-[3-fluoro-4-(trifluoromethyl)phenyl]-4-methyl-1,3-thiazol-5-yl]methylsulfanyl]-2-methylphenoxy]acetic acid]",80
9,"Cc1ccc(C)c(OCCCC(C)(C)C(=O)O)c1 [Gemfibrozil, 5-(2,5-dimethylphenoxy)-2,2-dimethylpentanoic acid]",290
10,"CCOc1ccc(C=C2SC(=O)N(CCN)C2=O)cc1 [A6355, 3-(2-aminoethyl)-5-[(4-ethoxyphenyl)methylidene]-1,3-thiazolidine-2,4-dione hydrochloride]",8
11,"CCc1ccc(CCOc2ccc(CC3SC(=O)NC3=O)cc2)nc1 (stereo not drawn) [Pioglitazone, 5-[[4-[2-(5-ethylpyridin-2-yl)ethoxy]phenyl]methyl]-1,3-thiazolidine-2,4-dione]",95
